Columns and labels:
[1] = molecular target: T1, C-X-C chemokine receptor type 2 (Homo sapiens, UniProt P25025); assay: Displacement of [125I]IL-8 from human CXCR2 expressed in mouse BaF3 cells by liquid scintillation counting; assay type: cell-based
T1 sequence (P25025 whole entry): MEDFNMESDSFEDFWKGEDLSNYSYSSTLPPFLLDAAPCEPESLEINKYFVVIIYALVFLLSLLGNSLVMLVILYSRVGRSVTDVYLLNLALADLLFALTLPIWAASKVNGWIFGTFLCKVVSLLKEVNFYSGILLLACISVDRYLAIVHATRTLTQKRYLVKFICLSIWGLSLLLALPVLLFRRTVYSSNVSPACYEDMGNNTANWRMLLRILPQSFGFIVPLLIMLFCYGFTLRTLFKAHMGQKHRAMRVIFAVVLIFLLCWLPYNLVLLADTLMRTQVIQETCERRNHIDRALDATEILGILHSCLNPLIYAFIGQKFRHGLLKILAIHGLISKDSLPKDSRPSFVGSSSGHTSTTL
In short: (§1)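 SPA competition binding with receptor-overexpressing membranes (CXCR2 or CXCR1, CXCR1 at twice the membrane amount) mixed with 2 mg/mL wheatgerm-agglutinin-coated SPA beads. Buffer was 25 mM HEPES, 3 mM MgCl2, pH 7.4; the membrane and bead mix was held on ice 5 min. Tracer was [125I]IL-8 from a 0.040 nM stock. Compounds were half-log serially diluted in DMSO. Plates were incubated 2 h at room temperature, protected from light, then counted by liquid scintillation.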

[2] = molecular target: T2, C-X-C chemokine receptor type 1 (Homo sapiens, UniProt P25024); assay: Displacement of [125I]IL-8 from human CXCR1 expressed in mouse BaF3 cells by liquid scintillation counting; assay type: cell-based; in short: as §1
T2 sequence (P25024 whole entry): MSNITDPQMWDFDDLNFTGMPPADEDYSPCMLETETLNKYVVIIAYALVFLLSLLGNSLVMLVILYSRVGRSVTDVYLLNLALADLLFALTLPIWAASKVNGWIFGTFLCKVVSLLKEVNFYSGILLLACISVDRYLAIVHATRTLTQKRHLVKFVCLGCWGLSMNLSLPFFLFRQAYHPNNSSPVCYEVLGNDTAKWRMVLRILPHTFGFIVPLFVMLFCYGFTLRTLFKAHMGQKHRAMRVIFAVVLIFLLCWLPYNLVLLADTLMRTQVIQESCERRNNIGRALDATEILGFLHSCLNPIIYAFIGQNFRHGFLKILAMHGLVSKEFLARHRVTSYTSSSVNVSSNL

Homo sapiens = organism: Homo sapiens; assay: Selectivity ratio of Ki for human CXCR1 to Ki for human CXCR2
In short: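 Scintillation proximity binding assays on membranes over-expressing CXCR2 or CXCR1, with CXCR1 membranes at twice the CXCR2 membrane level. Membranes were premixed with 2 mg/mL wheatgerm-agglutinin SPA beads in 25 mM HEPES, 3 mM MgCl2, pH 7.4, 5 min on ice. Half-log serial DMSO dilutions were added with [125I]IL-8 (0.040 nM stock). Plates were kept 2 h at room temperature in the dark, then read by scintillation counting.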

[3] = Metabolic stability in human liver microsomes assessed as half life at 1 uM; assay type: ADME, Microsome
[4] = Metabolic stability in human liver microsomes assessed as compound remaining at 1 uM after 120 mins; assay type: ADME, Microsome; details: read-out: Stability
[5] = Metabolic stability in rat liver microsomes assessed as half life at 1 uM; assay type: ADME, Microsome

| SMILES | Ki [1] [nM] | Ki [2] [µM] | Ratio Ki (Homo sapiens) | IC50 [1] [µM] | half-life at 1 µM [3] [min] | remaining at 2 h, 1 µM [4] [%] | half-life at 1 µM [5] [min] |
| --- | --- | --- | --- | --- | --- | --- | --- |
| CCN(Cc1ccc(F)cc1)Nc1c(Nc2cccc(C(=O)N(C)C)c2O)c(=O)c1=O | 7200 | > 12 |  |  |  |  |  |
| CCN(Nc1c(Nc2cccc(C(=O)N(C)C)c2O)c(=O)c1=O)C(C)=O | 320 | > 12 |  | 3.29 |  |  |  |
| CCN(CC)Nc1c(Nc2cccc(C(=O)N(C)C)c2O)c(=O)c1=O | 120 | 9.7 | 80 | 1.86 | > 120 | > 50 | 84 |
| CCNNc1c(Nc2cccc(C(=O)N(C)C)c2O)c(=O)c1=O |  |  |  | 5.49 |  |  |  |

More lines, in order of falling Ki [1], values ahead:

| Ki [1] [nM] | Ki [2] [µM] | Ratio Ki (Homo sapiens) | IC50 [1] [µM] | half-life at 1 µM [3] [min] | remaining at 2 h, 1 µM [4] [%] | half-life at 1 µM [5] [min] | SMILES |
| --- | --- | --- | --- | --- | --- | --- | --- |
| 550 | > 12 | > 20 |  |  |  |  | CCN(Nc1c(Nc2cccc(C(=O)N(C)C)c2O)c(=O)c1=O)c1ccc(F)cc1 |
| 260 | > 12 | > 46 |  |  |  |  | CCN(Nc1c(Nc2cccc(C(=O)N(C)C)c2O)c(=O)c1=O)C(=O)c1ccc(F)cc1 |
| 180 | 6.5 | 40 |  |  |  |  | CCN(Nc1c(Nc2cccc(C(=O)N(C)C)c2O)c(=O)c1=O)c1ccc(OC)cc1 |
| 130 | 5.2 | 40 |  | > 120 | > 50 |  | CCN(Nc1c(Nc2cccc(C(=O)N(C)C)c2O)c(=O)c1=O)c1ccccn1 |
| 110 | 4.1 | 40 |  | > 120 | > 50 |  | CCN(Nc1c(Nc2cccc(C(=O)N(C)C)c2O)c(=O)c1=O)c1ccccc1 |
